A short description of data set [1]: Clearance in uraemic patient (15 patients) at 100 mg, iv. The conditions noted are these: human, in vivo.
Data set [2] can be described thus: Stability in whole blood (unknown origin) using compound stored in ice water slurry. In kind it is ADME, tissue-based. Particulars: unidentified.
Data set [3] can be described thus: Stability in plasma (unknown origin) using compound stored in frozen condition. Particulars: unidentified. In kind it is ADME, cell-free.
The species entered for the next data set is Homo sapiens. Put plainly: Toxicity in inflammatory bowel disease patient assessed as induction of leucopenia. Type of data set: organism-based. The conditions noted are these: in vivo.
The nature of data set [4]: Tmax in uraemic patient (8 patients) at 100 mg, po. The conditions noted are these: human, in vivo.
Data set [5] can be described thus: Cmax in uraemic patient (8 patients) at 100 mg, po. The conditions noted are these: human, in vivo.
The nature of data set [6]: Oral bioavailability in uraemic patient (8 patients) at 100 mg. Particulars: human, in vivo.
A short description of data set [7]: Volume of distribution at steady state in uraemic patient (15 patients) at 100 mg, iv. The conditions noted are these: human, in vivo.
Data set [8] in a line: Stability of the compound in extracted form in plasma (unknown origin) at room temperature. Particulars: unidentified. In kind it is ADME, cell-free. In a few lines:
(§1)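 6MP in plasma was held at room temperature, both unextracted and after extraction, and measured by HPLC.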

Data set [9] is described as follows: Stability in plasma (unknown origin) at room temperature. The conditions noted are these: unidentified. In kind it is ADME, cell-free. A digest of the protocol:
as §1

Data set [10] can be described thus: Drug excretion in feces of human treated with Eudragit coated tablets. Type of data set: ADME, tissue-based. The conditions noted are these: faeces, po, read-out: Drug excretion.

Structures are written as SMILES.

In turn, `Cn1cnc([N+](=O)[O-])c1Sc1ncnc2nc[nH]c12` [AZATHIOPRINE] had a clearance in data set [1] of 6.2 L/h/kg. Besides, the Stability result in [2] is “<= 5 hr”; in data set [3], “<= 1 yr”. In addition, the Activity in the data set filed under Homo sapiens is listed as 2%. Besides, in [4], the Tmax worked out at 1.5 h. The peak level in [5] (Cmax) was 0.022 µg/mL. The bioavailability in data set [6] came out at 41%. In addition, the volume of distribution (Vd) in [7] stood at 9.3 L/kg.

On to `Sc1ncnc2nc[nH]c12` [MERCAPTOPURINE ANHYDROUS], for which the Stability result was “<= 5 hr” in [2], “<= 1 yr” in data set [3], “<= 30 hr” in [8] and 4 h in data set [9]. Moreover, the Activity in the data set filed under Homo sapiens worked out at 2%.

Regarding `Nc1ccc(O)c(C(=O)O)c1` [MESALAMINE], the dose excreted in data set [10] is 25%.

Values taken from ChEMBL document CHEMBL3784923, “Azathioprine pharmacokinetics after intravenous, oral, delayed release oral and rectal foam administration” (Gut, 1996).
